ChEMBL document CHEMBL3525987, “Assessment of exposure of metabolites in preclinical species and humans at steady state from the single-dose radiolabeled absorption, distribution, metabolism, and excretion studies: a case study” (Drug Metab Dispos, 2012)

Experiments:
[1] = test system: Rattus norvegicus; test: Half life as total radioactivity in male Sprague-Dawley rat plasma at 10 mg/kg, po administered as single dose via gavage by LC-MS/MS analysis; assay type: ADME, organism-based; parameters: dose 10 mg/kg, dosed compound name [14C]lixivaptan, route oral; conditions: in vivo
How it was run: (§1)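 Jugular-vein cannulated SD rats (5/gender) given gavage [14C]drug 10 mg/kg in pluronic F68/water; K2EDTA blood 0.25-168 h with donor blood replacement. Parent by validated LC-MS/MS, radioactivity by LSC; Tmax observed; t1/2 = 0.693/kel by terminal log-linear regression.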

[2] = test system: Homo sapiens; test: Drug level in human plasma at 100 mg, po administered as single dose measured after 2 hrs by liquid scintillation counting; assay type: ADME, organism-based; parameters: dosed compound name [14C]lixivaptan; conditions: in vivo
How it was run: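 Healthy male volunteers fasted ≥10 h, given single oral 100 mg (200 µCi) [14C]drug as two 50-mg capsules with 250 ml water. Plasma (from ~50 ml blood) at 0.5, 2, 4, 8, 12, 24, 36 h, profiled per subject. Acetonitrile extraction, C18 radio-HPLC with 0.2% formic acid acetonitrile/water gradient, on-line radioactivity detection as % plasma radioactivity; ng-equiv/ml from % × total radioactivity.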

[3] = test system: Rattus norvegicus; test: AUC(0 to infinity) as total radioactivity in female Sprague-Dawley rat plasma at 10 mg/kg, po administered as single dose via gavage […]; assay type: ADME, organism-based; parameters: time infinity, dose 10 mg/kg, dosed compound name [14C]lixivaptan, route oral; conditions: in vivo
How it was run: (§2)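 Jugular-cannulated Sprague-Dawley rats (5/gender) were fasted 18 h and gavaged once with 10 mg/kg [14C]lixivaptan suspended in water/pluronic F68. K2EDTA blood was taken at 0.25–168 h, with donor blood replaced from 1 h on. Total radioactivity was read by LSC (ng-equiv/ml) and parent by validated LC-MS/MS. Noncompartmental Cmax, log-linear kel and trapezoidal AUC followed.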

[4] = test system: Rattus norvegicus; test: Drug recovery in cage wash/debris of female Sprague-Dawley rat at 10 mg/kg, po administered as single dose via gavage measured after 168 hrs by liquid scintillation counting; assay type: ADME, organism-based; parameters: dose 10 mg/kg, dosed compound name [14C]lixivaptan, route oral; conditions: in vivo
How it was run: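 Intact SD rats (3/gender) dosed by gavage with [14C]drug 10 mg/kg (10 ml/kg, pluronic F68/water), housed in metabolism cages; urine and feces at 0-8, 8-24 h, then every 24 h to 7 days. Urine counted by LSC; feces homogenized 20% w/w in water, combusted, trapped CO2 counted; cage wash/debris included; % of dose.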

[5] = test system: Homo sapiens; test: Tmax as total radioactivity in human plasma at 100 mg, po administered as single dose by LC-MS/MS analysis; assay type: ADME, organism-based; parameters: dosed compound name [14C]lixivaptan; conditions: in vivo
How it was run: (§3)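 Single oral 100 mg [14C]drug to healthy male volunteers; plasma at 0.25-144 h. Parent by validated LC-MS/MS, total radioactivity by LSC as ng-equiv/ml; Tmax from observed data; t1/2 = 0.693/kel from log-linear terminal regression.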

[6] = test system: Canis familiaris; test: Total Drug recovery in male beagle dog at 10 mg/kg, po administered as single dose via gavage measured after 168 hrs by liquid scintillation counting; assay type: ADME, organism-based, Canis lupus familiaris; parameters: dose 10 mg/kg, dosed compound name [14C]lixivaptan, route oral; conditions: in vivo
How it was run: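 Four male dogs, fasted 18 h, given [14C]drug by gavage as a 5.0 mg/ml suspension in pluronic F68/deionized water (2 ml/kg, 1.04 μCi/mg), followed by a 10 ml water rinse. Urine and feces collected frozen over dry ice at 0-8, 8-24 h, then every 24 h for 7 days. Feces combusted before LSC; total includes cage wash/debris.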

[7] = test system: Rattus norvegicus; test: Total drug recovery in bile duct-cannulated female Sprague-Dawley rat at 10 mg/kg, po administered as single dose via gavage measured 0 to 48 hrs by liquid scintillation counting; assay type: ADME, organism-based; parameters: dose 10 mg/kg, dosed compound name [14C]lixivaptan, route oral; conditions: in vivo
[8] = test system: Rattus norvegicus; test: Half life as total radioactivity in female Sprague-Dawley rat plasma at 10 mg/kg, po administered as single dose via gavage by LC-MS/MS analysis; assay type: ADME, organism-based; parameters: dose 10 mg/kg, dosed compound name [14C]lixivaptan, route oral; conditions: in vivo; how it was run: as §1
[9] = Retention time of the compound by HPLC analysis; assay type: physicochemical; parameters: dosed compound name [14C]lixivaptan
[10] = test system: Homo sapiens; test: Total drug recovery in human at […], po administered as single dose measured after 168 hrs by liquid scintillation counting; assay type: ADME, organism-based; parameters: dosed compound name [14C]lixivaptan, route oral; conditions: in vivo
How it was run: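 Healthy male volunteers given a single 100 mg (200 μCi) oral dose as 2×50-mg capsules with 250 ml water, fasted ≥10 h before and 4 h after dosing. Urine collected at 0-4, 4-8, 8-12, 12-24 h, then every 24 h to 168 h; feces collected as passed to 168 h. Feces homogenized (20% w/w) and combusted; radioactivity measured by LSC.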

[11] = test system: Homo sapiens; test: Half life as total radioactivity in human plasma at 100 mg, po administered as single dose by LC-MS/MS analysis; assay type: ADME, organism-based; parameters: dosed compound name [14C]lixivaptan; conditions: in vivo; how it was run: as §3
[12] = test system: Canis familiaris; test: Half life as total radioactivity in male beagle dog plasma at 10 mg/kg, po administered as single dose by LC-MS/MS analysis; assay type: ADME, organism-based, Canis lupus familiaris; parameters: dose 10 mg/kg, dosed compound name [14C]lixivaptan, route oral; conditions: in vivo
How it was run: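 Male beagles given 10 mg/kg [14C]drug oral suspension; jugular K2EDTA blood at 0.25-168 h. Parent by validated LC-MS/MS, total radioactivity by LSC; Tmax observed; t1/2 = 0.693/kel from terminal log-linear regression.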

[13] = test system: Rattus norvegicus; test: Tmax as total radioactivity in male Sprague-Dawley rat plasma at 10 mg/kg, po administered as single dose via gavage by LC-MS/MS analysis; assay type: ADME, organism-based; parameters: dose 10 mg/kg, dosed compound name [14C]lixivaptan, route oral; conditions: in vivo; how it was run: as §1
[14] = test system: Canis familiaris; test: AUC (0 to 24 hrs) in beagle dog at 10 mg/kg, po administered as single dose; assay type: ADME, organism-based, Canis lupus familiaris, Plasma; parameters: time < 24 hr, dose 10 mg/kg, dosed compound name [14C]lixivaptan, route oral; conditions: in vivo
How it was run: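 Four male beagles fasted 18 h were gavaged once with [14C]lixivaptan at 10 mg/kg (2 ml/kg). The 5.0 mg/ml suspension was in deionized water with pluronic F68 (1.04 µCi/mg). Jugular K2EDTA plasma was taken at 2, 8 and 24 h and extracted twice with 2 volumes of acetonitrile. Profiling used C18 radio-HPLC (ammonium formate/acetonitrile gradient) with on-line flow scintillation detection. Each peak is reported as percent of plasma radioactivity.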

[15] = test system: Rattus norvegicus; test: Cmax as total radioactivity in female Sprague-Dawley rat plasma at 10 mg/kg, po administered as single dose; assay type: ADME, organism-based; parameters: dose 10 mg/kg, dosed compound name [14C]lixivaptan, route oral; conditions: in vivo; how it was run: as §2
[16] = test system: Rattus norvegicus; test: Drug level in male Sprague-Dawley rat plasma at 10 mg/kg, po administered as single dose via gavage measured after 1 hr by liquid scintillation counting; assay type: ADME, organism-based; parameters: dose 10 mg/kg, dosed compound name [14C]lixivaptan, route oral; conditions: in vivo
How it was run: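 Single oral gavage of [14C]drug (10 mg/kg, 10 ml/kg) as suspension in deionized water with pluronic F68, ~29.8 µCi/mg; SD rats fasted 18 h, fed 4 h post-dose. Blood by cardiac puncture under isoflurane, 3 rats/time/gender, into K2EDTA at 1, 8, 24 h; plasma extracted twice with 2 vol acetonitrile, radio-HPLC on C18 with flow radioactivity detection, expressed as % plasma radioactivity.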

[17] = test system: Rattus norvegicus; test: Cmax as total radioactivity in male Sprague-Dawley rat plasma at 10 mg/kg, po administered as single dose via gavage by LC-MS/MS analysis; assay type: ADME, organism-based; parameters: dose 10 mg/kg, dosed compound name [14C]lixivaptan, route oral; conditions: in vivo; how it was run: as §2
[18] = test system: Canis familiaris; test: Drug recovery in cage wash/debris of male beagle dog at 10 mg/kg, po administered as single dose via gavage measured after 168 hrs by liquid scintillation counting; assay type: ADME, organism-based, Canis lupus familiaris; parameters: dose 10 mg/kg, dosed compound name [14C]lixivaptan, route oral; conditions: in vivo
How it was run: (§4)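 Four male beagles got 10 mg/kg (2 ml/kg) [14C]drug suspension (5.0 mg/ml, pluronic F68/water, 1.04 µCi/mg) by gavage. Urine and feces collected over dry ice at 0-8, 8-24 h, then every 24 h to 7 days; urine by LSC, fecal homogenates combusted then LSC; cage wash/debris included; % of dose.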

[19] = Drug recovery in feces of male beagle dog at 10 mg/kg, po administered as single dose via gavage measured after 168 hrs by liquid scintillation counting; assay type: ADME, organism-based, Canis lupus familiaris; parameters: dose 10 mg/kg, dosed compound name [14C]lixivaptan, route oral; conditions: in vivo; how it was run: as §4
[20] = test system: Rattus norvegicus; test: Tmax as total radioactivity in female Sprague-Dawley rat plasma at 10 mg/kg, po administered as single dose via gavage by LC-MS/MS analysis; assay type: ADME, organism-based; parameters: dose 10 mg/kg, dosed compound name [14C]lixivaptan, route oral; conditions: in vivo; how it was run: as §1

With `Cc1ccc(F)cc1[14C](=O)Nc1ccc(C(=O)N2Cc3cccn3Cc3ccccc32)c(Cl)c1` the t1/2 [1] was 36.6 h, the Compound recovery [2] was 13.4% and the AUC [3] was 37200 ng.Eq.hr/ml. For the same molecule, the Radiolabel recovery [4] was 3.51%, the Tmax [5] was 1.2 h and the Radiolabel recovery [6] was 95.9%. It also gave a Radiolabel recovery [7] of 70.5%, a t1/2 [8] of 33.6 h and a Retention_time [9] of 34.3 min. For the same molecule, the Radiolabel recovery [10] was 84.2%, the t1/2 [11] was 25.5 h and the t1/2 [12] was 69.7 h. For the same molecule, the Tmax [13] was 3.2 h, the AUC [14] was 11200 ng.Eq.hr/ml and the Cmax [15] was 1960 ngequiv/ml. It also gave a Compound recovery [16] of 4.1%, a Cmax [17] of 2820 ngequiv/ml and a Radiolabel recovery [18] of 4.9%. It also gave a Radiolabel recovery [19] of 83.1% and a Tmax [20] of 1.4 h.
